Measured values published in ChEMBL document CHEMBL4402514, “Norepinephrine-Transporter-Targeted and DNA-Co-Targeted Theranostic Guanidines” (J Med Chem, 2020).

How the values were obtained:
[1] = Stability in human serum assessed as intact compound level after 5 mins by HPLC analysis; format: ADME, cell-free; settings: read-out: Stability
Summary of the method: (§1)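 Radioiodinated guanidines were incubated in mouse, human or pig serum and analyzed by radio-HPLC on a C18 column at 0.8 mL/min. The gradient was 0–95% CH3CN over 50 min, then 95% for 20 min. Intact compound was fitted to monoexponential degradation to give half-life. Values are average ± std err.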

[2] = Stability in EMEM medium assessed as intact compound level incubated for 24 hrs by HPLC analysis; format: physicochemical; settings: read-out: Stability
Summary of the method: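 The compound was incubated 24 h in cell culture medium without cells or with SK-N-SH cells. Intact compound and 125IUdR catabolite were quantified by radio-HPLC on a C18 column at 0.8 mL/min, with a 0–95% CH3CN gradient over 50 min and 95% for 20 min.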

[3] = Half life in pig serum by HPLC analysis; format: ADME, cell-free, Sus scrofa; summary of the method: as §1
[4] = Drug uptake in human BE(2)-C cells assessed as level of 125I-incorporation into DNA after 1 hr and followed by compound washout with non-radioactive medium/PBS and measured immediately by gamma counting method relative to control; format: ADME, cell-based
Summary of the method: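 BE(2)-C cells were treated with radioiodinated guanidine for 1 h, washed with nonradioactive medium and PBS. They were processed immediately or returned to the incubator for a further 23 h. 125I in the DNA fraction was gamma-counted. Values are average (n ≥ 3) ± SD.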

[5] = biological target: T1, Sodium-dependent noradrenaline transporter (Homo sapiens, UniProt P23975); test: Substrate activity at NET in human SK-N-SH cells assessed as inhibition of drug uptake by measuring MIBG IC50 incubated for 1 hr in presence of nonradioactive MIBG at 37 degC by filtration based gamma counting method; format: cell-based
T1 sequence (P23975 whole entry): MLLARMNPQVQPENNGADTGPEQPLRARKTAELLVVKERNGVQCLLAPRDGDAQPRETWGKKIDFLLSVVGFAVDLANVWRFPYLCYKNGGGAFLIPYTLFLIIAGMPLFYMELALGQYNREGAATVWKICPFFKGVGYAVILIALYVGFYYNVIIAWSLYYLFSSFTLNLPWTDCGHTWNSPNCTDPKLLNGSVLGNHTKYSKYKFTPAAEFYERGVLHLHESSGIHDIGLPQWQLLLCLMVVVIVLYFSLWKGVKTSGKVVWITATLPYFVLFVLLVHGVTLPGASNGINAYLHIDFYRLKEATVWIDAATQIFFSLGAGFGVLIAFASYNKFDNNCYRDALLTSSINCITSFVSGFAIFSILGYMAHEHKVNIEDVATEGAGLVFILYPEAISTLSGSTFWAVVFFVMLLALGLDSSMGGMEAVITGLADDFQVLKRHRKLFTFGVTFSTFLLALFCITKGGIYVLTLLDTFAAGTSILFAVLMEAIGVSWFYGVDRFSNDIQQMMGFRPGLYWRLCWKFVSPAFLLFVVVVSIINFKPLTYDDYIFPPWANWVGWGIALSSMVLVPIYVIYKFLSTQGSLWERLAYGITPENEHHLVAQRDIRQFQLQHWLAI
Summary of the method: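 This was a cell-suspension competition assay. SK-N-SH cells in suspension were incubated with 125I-guanidine and graded nonradioactive MIBG, and uptake was read by filtration and γ-counting. Runs were done at 37 °C, or at 4 °C after cooling the cells on ice. The MIBG IC50 was estimated from the inhibition curves.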

[6] = biological target: T1, Sodium-dependent noradrenaline transporter; test: Substrate activity at NET in human BE(2)-C cells assessed as inhibition of drug uptake by measuring MIBG IC50 incubated for 1 hr in presence of nonradioactive MIBG at 4 degC by filtration based gamma counting method; format: cell-based
BE(2)-C [7] = test: Antiproliferative activity against human BE(2)-C cells assessed as extracellular concentration of 125I required to show 63% inhibition after 1 hr; format: cell-based
Summary of the method: (§2)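 BE(2)-C cells were treated for 1 h with several IDG concentrations, washed extensively, harvested with trypsin and replated for clonogenic assay. Cellular 125I uptake was measured per cell. D37 (63% kill) was estimated from survival versus extracellular concentration or intracellular content (mBq/cell). Values are average (std error).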

BE(2)-C [8] = test: Antiproliferative activity against human BE(2)-C cells assessed as intracellular concentration of 125I required to show 63% inhibition after 1 hr; format: cell-based; summary of the method: as §2
SK-N-SH [9] = test: Antiproliferative activity against human SK-N-SH cells assessed as extracellular concentration of 125I required to show 63% inhibition after 24 hrs; format: cell-based
Summary of the method: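 D37 (63% kill) was estimated for SK-N-SH cells treated 24 h with IDG. It is expressed as extracellular (kBq/mL) or intracellular (mBq/cell) 125I. Survival was assessed by trypan blue and clonogenic assays. Values are average (std error).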

[10] = Drug level in human SK-N-SH cells DNA at 40 +/- 0.5 kBq/mL after 1 hr and followed by compound washout with non-radioactive medium/PBS and measured immediately by gamma counting method relative to control; format: ADME, cell-based
Summary of the method: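 SK-N-SH cells were exposed 1 h to 125I compound (≈39–40 kBq/mL), then washed with nonradioactive medium and PBS. Cells were processed immediately (1 h) or re-incubated in fresh medium for 23 h (24 h). Cytoplasmic, nuclear and DNA fractions were gamma-counted.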

SK-N-SH [11] = test: Anticlonogenic activity against human SK-N-SH cells assessed as number of colonies at 40 +/- 0.5 kBq/mL kBq/mL after 1 hr by crystal violet staining based assay; format: functional
Summary of the method: (§3)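 SK-N-SH cells exposed for 1 h to 125I-MIBG (39.3 ± 0.3 kBq/mL extracellular) or IDG (40 ± 0.5 kBq/mL). For the 1 h group, cells were washed with nonradioactive medium and PBS, harvested with trypsin and replated for the clonogenic assay. For the 24 h group, cells were washed, given fresh nonradioactive medium and incubated a further 23 h before plating. Colonies were counted.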

SK-N-SH [12] = test: Anticlonogenic activity against human SK-N-SH cells assessed as number of colonies at 40 +/- 0.5 kBq/mL kBq/mL after 24 hr by crystal violet staining based assay; format: functional; summary of the method: as §3
[13] = Ratio of tumor to blood concentration in NCR nu/nu mouse xenografted with human BE(2)-C cells at 0.33 +/- 0.05 MBq administered intratumorally after 24 hrs by gamma counting method; format: ADME, tissue-based; settings: tumour, other
Summary of the method: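 Athymic Ncr nu/nu female and male mice bearing subcutaneous BE(2)-C xenografts received intratumor injections of the 125I agent. Tissues, tumor and blood were collected at 24 h and counted for radioactivity, expressed as %ID/g. Tumor-to-blood ratios were derived.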

[14] = Drug level in tumor of NCR nu/nu mouse xenografted with human BE(2)-C cells at 0.83 +/- 0.09 MBq administered intratumorally pretreated with 9 umol of BNPP after 24 hrs by gamma counting analysis; format: ADME, tissue-based, Neoplasm; settings: in vivo, other
Summary of the method: (§4)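 BE(2)-C xenograft-bearing nude mice were pre-injected with the carboxylesterase inhibitor bis-para-nitrophenylphosphate (9 or 18 μmol). They then received intratumor IDG. Tumor %ID/g was determined at 24 h.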

[15] = Drug level in tumor of NCR nu/nu mouse xenografted with human BE(2)-C cells at 0.83 +/- 0.09 MBq administered intratumorally pretreated with 18 umol of BNPP after 24 hrs by gamma counting analysis; format: ADME, tissue-based, Neoplasm; settings: in vivo, other; summary of the method: as §4
BE(2)-C [16] = test: Antitumor activity against human BE(2)-C cells xenografted with NCR nu/nu mouse assessed as tumor volume at 8.4 +/- 0.3 mBq administered intratumorally after 1 day (reference value: 0.39 +/- 0.15 cm3); format: functional
Summary of the method: (§5)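 Athymic Ncr nu/nu female and male mice bearing subcutaneous BE(2)-C xenografts were randomized by lottery into untreated control and treatment groups. Treatment was a single intratumor injection of 8.4 ± 0.3 MBq/mouse. Tumor volumes were followed to day 7 (controls) or day 14. Doubling times were calculated from day 0 to 7 and day 0 to 14. Values are average ± std err.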

BE(2)-C [17] = test: Antitumor activity against human BE(2)-C cells xenografted with NCR nu/nu mouse assessed as tumor volume at 8.4 +/- 0.3 mBq administered intratumorally after 14 days (reference value: […]); format: functional; summary of the method: as §5
BE(2)-C [18] = test: Antitumor activity against human BE(2)-C cells xenografted with NCR nu/nu mouse assessed as doubling time at 8.4 +/- 0.3 mBq administered intratumorally measured up to 7 days (reference value: 2.4 days); format: functional; summary of the method: as §5
BE(2)-C [19] = test: Antitumor activity against human BE(2)-C cells xenografted with NCR nu/nu mouse assessed as tumor volume at 8.4 +/- 0.3 mBq administered intratumorally after 7 days; format: functional; summary of the method: as §5
[20] = Partition coefficient, logP of compound; format: physicochemical; settings: octanol/water

N=C(N)NCCCCCC(=O)O[C@H]1C[C@H](n2cc([125I])c(=O)[nH]c2=O)O[C@@H]1CO
remaining at 5 min [1]: 93% | remaining at 24 h [2]: 86% | half-life [3]: 3.59 h | Drug uptake [4]: 93% | IC50 [5]: 35.2 µM | IC50 [6]: 23.9 µM | Activity (BE(2)-C [7]): 398 kBq/ml | Activity (BE(2)-C [8]): 0.91 mBq | Activity (SK-N-SH [9]): 15.6 kBq/ml | Drug uptake [10]: 70 to 80% | Activity (SK-N-SH [11]): 163 | Activity (SK-N-SH [12]): 97 | Ratio [13]: 161 | Drug uptake [14]: 1.63 % ID/g | Drug uptake [15]: 1.66 % ID/g | Activity (BE(2)-C [16]): 0.42 cm3 | Activity (BE(2)-C [17]): 2.55 cm3 | Time (BE(2)-C [18]): 14.9 days | Activity (BE(2)-C [19]): 0.54 cm3 | logP [20]: -0.2
